Screening results deposited in PubChem BioAssay by Broad Institute.
GSIS activator – GLuc luminescence reporter in INS-1E cells, primary screen for activators of glucose-dependent secretion of insulin; INS-1E GLuc reporter insulin secretion, 2-3 h; activation, % at 16.6 µM; 370,000 compounds, 0.61% hits;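 active = lowest replicate activation of at least 40%, so every replicate reaches that level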;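 also: 0% = median of neutral control wells and 100% = median of IBMX positive control wells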
AF4-AF9 inh – inhibitors of AF4 peptide binding to AF9, primary screen, biochemical, AlphaScreen, biotin-AF4 peptide, FLAG-AF9, single point | Protein AF-9 (Homo sapiens), P42568 | inhibition, % at 10 µM | 350,000 compounds, 0.47% hits | AID 651704, 2012;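 active = every replicate reaching a set inhibition limit, whatever the replicate mean, cut at about 25% in these data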;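 also: 0% = plate neutral control median and 100% = total signal loss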
Target sequence (P42568 whole entry, looked up): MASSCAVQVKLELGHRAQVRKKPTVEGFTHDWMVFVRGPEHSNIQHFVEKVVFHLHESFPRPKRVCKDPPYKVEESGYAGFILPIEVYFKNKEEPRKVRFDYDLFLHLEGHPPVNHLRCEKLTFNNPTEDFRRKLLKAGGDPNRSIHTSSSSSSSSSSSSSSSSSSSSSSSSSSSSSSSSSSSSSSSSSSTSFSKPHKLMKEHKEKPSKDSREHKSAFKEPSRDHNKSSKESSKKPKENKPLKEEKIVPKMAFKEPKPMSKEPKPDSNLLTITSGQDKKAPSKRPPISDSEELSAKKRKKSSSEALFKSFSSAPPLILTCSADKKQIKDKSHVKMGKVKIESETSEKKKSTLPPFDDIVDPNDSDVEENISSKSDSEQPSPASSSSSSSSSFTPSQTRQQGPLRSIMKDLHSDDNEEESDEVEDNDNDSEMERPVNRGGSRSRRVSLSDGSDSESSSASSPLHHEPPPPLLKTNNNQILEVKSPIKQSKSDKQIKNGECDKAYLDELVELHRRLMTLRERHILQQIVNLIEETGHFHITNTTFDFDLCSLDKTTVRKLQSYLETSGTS
PGC1a acetyl inh – inhibitors of PGC1a acetylation signal, primary screen, cell-based, U2OS, AlphaScreen, inhibitor mode | AlphaScreen anti-acetyl-lysine; with virally co-expressed GCN5 acetyltransferase | inhibition, % at 15.6 µM | 350,000 compounds, 0.17% hits;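 active = every replicate shows inhibition of at least 40%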;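 also: 0% = neutral control wells and 100% = positive control wells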
PAX8 reporter – inhibitors of PAX8-driven TPO luciferase reporter, primary screen, RMG-I cells, single concentration | inhibition, % at 12.6 µM | 360,000 compounds, 1.2% hits | SteadyGlo, 24 h;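 active = mean replicate inhibition at least 60% with every replicate also reaching 60%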;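 also: luciferase light reporting Pax8 driven TPO promoter activity; plate controls were median of neutral control wells for no effect and mitoxantrone controls for full effect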
EWS-Fli block – EWS/Fli-driven NR0B1 reporter inhibitors, primary screen, A673 cells, NR0B1 luciferase, luminescence, MLPCN library; viability-normalised; inhibition, % at 12.6 µM; 350,000 compounds, 0.67% hits; AID 651661, 2012;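 active = mean inhibition of at least 50% after viability correction, with every replicate also passing that limit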;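 also: firefly luciferase signal divided by Alamar Blue viability fluorescence both relative to DMSO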
XiGFP reactiv – activators of inactive X chromosome reactivation, primary screen, imaging, XiGFP fibroblasts, GFP high-content imaging, set 2; XiGFP mouse fibroblasts, % GFP-positive cells imaging, 3 d; cells co-treated with 5-aza-dC sensitizer; scaled so ellipticine positive control = 100%; activation, % at 7.58 µM; 360,000 compounds, 0.055% hits; AID 743238, 2013;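 active = mean normalized replicate activation at least 10% and every replicate at or above 10%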;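 also: 0% = median of on-plate neutral control wells and 100% = ellipticine 6 µM median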
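Assay system – SV40-immortalized XiGFP fibroblast cells, line 68-5-11 · Buffer or medium – DMEM supplemented with 5-aza-dC as sensitizing agent · Dosing – one concentration, pinned · Benchmarks – positive control ellipticine, 6 µM final · Times – 3 days compound exposure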
The depositor's hits bear a star. In the library only some 2.1% were active in any assay of this set; here they are far more common.

CCOC(=O)NCc1ccc2[nH]c(C)cc2c1 was read as GSIS activator -2.4, AF4-AF9 inh -2.8, PGC1a acetyl inh 11.9, EWS-Fli block -1.6 and XiGFP reactiv -0.4.
CN(C1CCCCC1)S(=O)(=O)c1ccc(SCC(N)=O)nc1 was read as GSIS activator 0.4, AF4-AF9 inh -5.5, PGC1a acetyl inh -9.0, PAX8 reporter -136.1, EWS-Fli block -5.5 and XiGFP reactiv 0.3.
For COc1ccc(NC(=O)C2(C)Cc3c(-c4ccc(NC(C)=O)cc4)ccnc3O2)cn1 (centres undefined) the results were AF4-AF9 inh -0.3, PGC1a acetyl inh 23.7, PAX8 reporter 10.9, EWS-Fli block -4.9 and XiGFP reactiv 0.5.
Screening O=C(C1CC1)N1[C@@H](CO)[C@@H](c2ccccc2)C12CN(Cc1cncnc1)C2 returned GSIS activator 11.9, AF4-AF9 inh -2.0, PGC1a acetyl inh 3.0, PAX8 reporter -12.7, EWS-Fli block 2.1 and XiGFP reactiv 0.0.
For C[C@@H]1CN([C@H](C)CO)C(=O)c2cc(NC(=O)Cc3ccccc3)ccc2O[C@@H](C)CCCCO[C@@H]1CN(C)Cc1ccc(C(=O)O)cc1 the results were GSIS activator 22.8, AF4-AF9 inh 0.3, PGC1a acetyl inh 0.6, PAX8 reporter -7.0, EWS-Fli block 7.3 and XiGFP reactiv 0.1.
COc1ccc([Si](C)(C)[C@@H]2[C@@H](CCO)O[C@]3(C(=O)N(Cc4ccccc4)c4ccc(N5CCCCC5=O)cc43)[C@H]2C)cc1 was read as AF4-AF9 inh 2.8, PGC1a acetyl inh -16.7, PAX8 reporter 34.6 and EWS-Fli block 10.6.
`CC(C)NC(=O)Nc1ccc2c(c1)C(=O)N([C@@H](C)CO)C[C@H](C)[C@@H](CN(C)Cc1ccc(C(F)(F)F)cc1)OCCCC[C@H](C)O2` gave GSIS activator -21.3, AF4-AF9 inh 4.6, PGC1a acetyl inh 9.3, PAX8 reporter 14.7, EWS-Fli block 8.9 and XiGFP reactiv 0.0.
Screening CCN1C(=O)CCCc2ccccc21 returned GSIS activator 11.4, AF4-AF9 inh 0.1, PGC1a acetyl inh 67.7*, PAX8 reporter 1.7, EWS-Fli block -3.7 and XiGFP reactiv 0.1.
For C[C@H](CO)N1C[C@H](C)[C@@H](CN(C)S(=O)(=O)c2cccs2)OCCCC[C@H](C)Oc2ccc(NS(=O)(=O)c3cn(C)cn3)cc2C1=O the results were GSIS activator 0.6, AF4-AF9 inh -2.5, PGC1a acetyl inh 1.2, PAX8 reporter -7.5, EWS-Fli block -20.0 and XiGFP reactiv 0.2.
Screening CCCN1[C@@H]2c3ccc(-c4ccccc4)c(=O)n3C[C@@H]2[C@@H](CO)[C@@H]1C(=O)NCCc1cn(C)cn1 returned GSIS activator 6.4, AF4-AF9 inh 3.8, PGC1a acetyl inh 4.0, PAX8 reporter 17.0, EWS-Fli block 10.9 and XiGFP reactiv 0.0.
Screening O=C1/C(=N\S(=O)(=O)c2cccs2)C([n+]2ccccc2)=C([O-])c2ccccc21 returned GSIS activator -6.3, AF4-AF9 inh -3.4, PAX8 reporter 78.3*, EWS-Fli block -9.5 and XiGFP reactiv -0.7.
`CCOc1ccc(N(C)S(=O)(=O)c2ccc(-c3cc(C)no3)s2)cc1` gave GSIS activator -4.0, AF4-AF9 inh 0.9, PGC1a acetyl inh -20.2, PAX8 reporter 23.9, EWS-Fli block 54.9* and XiGFP reactiv 0.0.
Screening O=C(C1CC1)N1[C@H](CO)[C@@H](c2ccccc2)C12CN(CCC(F)(F)F)C2 returned GSIS activator -16.5, AF4-AF9 inh 0.6, EWS-Fli block -9.3 and XiGFP reactiv 0.3.
Screening Cn1c(/C(C#N)=C/c2ccc(O)cc2)nc2ccccc21 returned GSIS activator 42.0*, AF4-AF9 inh 6.8, PGC1a acetyl inh -7.2, PAX8 reporter -92.6, EWS-Fli block -34.5 and XiGFP reactiv 0.4.
Screening COc1ccc(CN(C)C[C@@H]2OCCCC[C@H](C)Oc3ccc(NC(=O)Nc4ccc(C(F)(F)F)cc4)cc3C(=O)N([C@@H](C)CO)C[C@H]2C)cc1 returned GSIS activator -5.9, AF4-AF9 inh 8.5, PGC1a acetyl inh -32.0, PAX8 reporter 87.5*, EWS-Fli block 72.2* and XiGFP reactiv 0.0.
For Cc1cc(C(=O)Nc2cnc3ccccc3c2)ccc1[N+](=O)[O-] the results were GSIS activator 11.2, AF4-AF9 inh -6.4, PAX8 reporter -117.3, EWS-Fli block -74.3 and XiGFP reactiv 0.1.
`O=C(C[C@H]1CC[C@@H]2[C@H](COC[C@@H](O)CN2S(=O)(=O)c2ccc(F)cc2)O1)NCC1CC1` gave GSIS activator 6.7, AF4-AF9 inh 10.4, PGC1a acetyl inh -3.6, PAX8 reporter 7.8, EWS-Fli block -9.0 and XiGFP reactiv 0.1.
Screening CCCc1c(C)nn(C(=O)/C(C#N)=N/Nc2ccccc2[N+](=O)[O-])c1C returned GSIS activator -10.0, AF4-AF9 inh 0.8, PGC1a acetyl inh -3.0, PAX8 reporter -14.4, EWS-Fli block -6.6 and XiGFP reactiv 0.1.
C[C@@H]1CN([C@H](C)CO)C(=O)c2cc(NC(=O)CCCN(C)C)ccc2O[C@@H](C)CCCCO[C@H]1CN(C)C(=O)Nc1cccc2ccccc12 was read as GSIS activator -7.3, AF4-AF9 inh 1.1, PGC1a acetyl inh -9.1, PAX8 reporter -11.4, EWS-Fli block 3.8 and XiGFP reactiv 0.2.
`CCOc1ccc(CCNC(=O)COC(=O)c2cccc(N(C)C)c2)cc1OCC` gave GSIS activator 52.1*, AF4-AF9 inh 0.8, PGC1a acetyl inh -3.0, EWS-Fli block -53.6 and XiGFP reactiv 0.6.
`C[C@H]1CN([C@@H](C)CO)C(=O)Cc2cc(NC(=O)NC3CCCCC3)ccc2O[C@@H]1CN(C)Cc1ccc(-c2ccccc2)cc1` gave GSIS activator 4.5, AF4-AF9 inh -1.4, PGC1a acetyl inh -5.0, PAX8 reporter 103.3*, EWS-Fli block 12.7 and XiGFP reactiv -0.4.
`COc1cccc2c1C(=N)c1c(O)c3c(c(O)c1C2=O)CC(O)(C(C)=O)CC3OC1CC(N)C(O)C(C)O1` (centres undefined) gave PGC1a acetyl inh 2.1.
For C[C@@H]1CCCCO[C@H](CN(C)C(=O)Nc2ccc(C(F)(F)F)cc2)[C@H](C)CN([C@@H](C)CO)C(=O)c2cc(NC(=O)Nc3ccccc3)ccc2O1 the results were GSIS activator 7.1, AF4-AF9 inh -3.6, PGC1a acetyl inh 2.7, PAX8 reporter 3.2, EWS-Fli block -9.9 and XiGFP reactiv 0.2.
`CC(NC(=O)COC(=O)c1ccccc1Nc1ccccc1)c1ccccc1` (centres undefined) gave GSIS activator 84.7* and PGC1a acetyl inh -2.1.
